Activity calls are given as the source filed them. No cut-off for these calls is given here.
Key:
Mus musculus [1] = assay: Antidepressant-like activity in BALB/cJ mouse assessed as decrease in immobility time at 20 mg/kg, ip administered 30 mins before test measured for 6 mins by forced swimming test; format: functional, organism-based; set-up: dose 20 mg/kg
Summary of the method: (§1)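 Male BALB/cJ mice, 8–10 weeks old. Drugs dissolved in water and given i.p. or orally at 10 ml/kg, 30 min before the trial. Sertraline 20 mg/kg was the positive control. Each mouse was placed in a glass cylinder with 12 cm of 23 ± 1 °C water, and immobility (floating) was timed over a 6 min trial. ANOVA with Fisher's LSD; n = 9–10/group.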

Mus musculus [2] = assay: Antidepressant-like activity in BALB/cJ mouse assessed as decrease in immobility time at 1 mg/kg, po administered 30 mins before test measured for 6 mins by forced swimming test; format: functional, organism-based; set-up: dose 1 mg/kg; summary of the method: as §1
Mus musculus [3] = assay: Antidepressant-like activity in BALB/cJ mouse assessed as decrease in immobility time at 1 mg/kg, ip administered 30 mins before test measured for 6 mins by forced swimming test; format: functional, organism-based; set-up: dose 1 mg/kg; summary of the method: as §1
[4] = target: T1, Acetylcholine receptor; alpha1/beta1/delta/gamma (Homo sapiens) (UniProt P02708+P07510+P11230+Q07001); assay: Antagonist activity at alpha1beta1gammadelta nAChR in human TE671/RD cells assessed as inhibition of carbamylcholine-induced 86Rb+ ion efflux preincubated for 10 mins by liquid scintillation counting analysis; format: cell-based
[5] = target: T1, Acetylcholine receptor; alpha1/beta1/delta/gamma (Homo sapiens); assay: Agonist activity at alpha1beta1gammadelta nAChR in human TE671/RD cells assessed as stimulation of 86Rb+ ion efflux after 5 mins by liquid scintillation counting analysis; format: cell-based
Summary of the method: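 Human TE671/RD cells, which natively express muscle-type α1β1γδ nAChRs, maintained at low passage (1–26) and split 1/300 weekly. 86Rb+ efflux. Agonism given as EC50 with efficacy normalized to carbamylcholine.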

Salmonella typhimurium [6] = assay: Genotoxicity in Salmonella typhimurium TA1537 up to 3 x 10^5 uM by Ames test in presence of liver S9 fraction; format: toxicity, organism-based; details: salmonella enterica subsp. enterica serovar typhimurium
Salmonella typhimurium [7] = assay: Genotoxicity in Salmonella typhimurium TA1537 up to 3 x 10^5 uM by Ames test; format: toxicity, organism-based; details: salmonella enterica subsp. enterica serovar typhimurium
[8] = target: T2, Neuronal acetylcholine receptor; alpha3/alpha6/beta2/beta3 (Homo sapiens, UniProt P17787+P32297+Q05901+Q15825); assay: Antagonist activity at human alpha6/alpha3beta2beta3 nAChR expressed in human SHEP1 cells assessed as inhibition of carbamylcholine-induced 86Rb+ ion efflux preincubated for 10 mins by liquid scintillation counting analysis; format: cell-based
[9] = target: T2, Neuronal acetylcholine receptor; alpha3/alpha6/beta2/beta3; assay: Agonist activity at human alpha6/alpha3beta2beta3 nAChR expressed in human SHEP1 cells assessed as stimulation of 86Rb+ ion efflux after 5 mins by liquid scintillation counting analysis; format: cell-based
[10] = Chemical stability of the compound at room temperature; format: physicochemical
Salmonella typhimurium [11] = assay: Genotoxicity in Salmonella typhimurium TA1537 at 50 to 100 uM by Ames test in presence of liver S9 fraction; format: toxicity, organism-based; details: salmonella enterica subsp. enterica serovar typhimurium, s9, 100 µM
Summary of the method: (§2)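 Bacterial reverse mutation (Ames) test in TA98, TA100, TA1535 and TA1537 strains, with and without liver S9 metabolic activation. Test concentrations 5, 10, 50 and 100 μM.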

Salmonella typhimurium [12] = assay: Genotoxicity in Salmonella typhimurium TA1537 at 5 to 10 uM by Ames test in presence of liver S9 fraction; format: toxicity, organism-based; details: salmonella enterica subsp. enterica serovar typhimurium, s9, 10 µM
Salmonella typhimurium [13] = assay: Genotoxicity in Salmonella typhimurium TA1535 at 5 to 100 uM by Ames test in presence of liver S9 fraction; format: toxicity, organism-based; details: salmonella enterica subsp. enterica serovar typhimurium, s9, 100 µM; summary of the method: as §2
Salmonella typhimurium [14] = assay: Genotoxicity in Salmonella typhimurium TA100 at 5 to 100 uM by Ames test in presence of liver S9 fraction; format: toxicity, organism-based; details: salmonella enterica subsp. enterica serovar typhimurium, s9, 100 µM; summary of the method: as §2
Salmonella typhimurium [15] = assay: Genotoxicity in Salmonella typhimurium TA98 at 5 to 100 uM by Ames test in presence of liver S9 fraction; format: toxicity, organism-based; details: salmonella enterica subsp. enterica serovar typhimurium, s9, 100 µM; summary of the method: as §2
Salmonella typhimurium [16] = assay: Genotoxicity in Salmonella typhimurium TA1537 at 5 to 100 uM by Ames test; format: toxicity, organism-based; details: salmonella enterica subsp. enterica serovar typhimurium; summary of the method: as §2
Salmonella typhimurium [17] = assay: Genotoxicity in Salmonella typhimurium TA1535 at 5 to 100 uM by Ames test; format: toxicity, organism-based; details: salmonella enterica subsp. enterica serovar typhimurium; summary of the method: as §2
Salmonella typhimurium [18] = assay: Genotoxicity in Salmonella typhimurium TA100 at 5 to 100 uM by Ames test; format: toxicity, organism-based; details: salmonella enterica subsp. enterica serovar typhimurium; summary of the method: as §2
Salmonella typhimurium [19] = assay: Genotoxicity in Salmonella typhimurium TA98 at 5 to 100 uM by Ames test; format: toxicity, organism-based; details: salmonella enterica subsp. enterica serovar typhimurium; summary of the method: as §2
Caco-2 [20] = assay: Permeability from basolateral to apical side in human Caco2 cells at pH 7.4; format: ADME, cell-based; details: caco-2, pH 7.4
Summary of the method: (§3)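 Bidirectional Caco-2 monolayer permeability, apical-to-basolateral and basolateral-to-apical, at pH 7.4 on both sides. Run with and without the P-gp inhibitor verapamil. Apparent permeability given in cm/s.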

Caco-2 [21] = assay: Permeability from apical to basolateral side in human Caco2 cells at pH 7.4; format: ADME, cell-based; details: caco-2, pH 7.4; summary of the method: as §3
Plasma [22] = assay: Plasma protein binding in CD-1 mouse at 10 uM; format: ADME, cell-free
Summary of the method: (§4)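 Plasma protein binding measured in human and CD-1 mouse plasma at 10 μM test compound, given as percent bound.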

Plasma [23] = assay: Plasma protein binding in human at 10 uM; format: ADME, cell-free; summary of the method: as §4
hERG (KCNH2) [24] = target: T3, hERG (KCNH2) (Homo sapiens, UniProt Q12809); assay: Inhibition of human ERG at 1 uM relative to control
Summary of the method: (§5)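 Human ERG inhibition tested at three concentrations (0.1, 1 and 10 μM), expressed as percent inhibition.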

hERG (KCNH2) [25] = target: T3, hERG (KCNH2); assay: Inhibition of human ERG at 10 uM relative to control; summary of the method: as §5
CYP3A = assay: Inhibition of CYP3A (unknown origin) at 10 uM relative to control; format: ADME; details: human
Summary of the method: (§6)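 Inhibition of CYP1A, CYP2C9, CYP2C19, CYP2D6 and CYP3A isoforms measured in the presence of 10 μM test compound, expressed as percent inhibition.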

hERG (KCNH2) [26] = target: T3, hERG (KCNH2); assay: Inhibition of human ERG at 0.1 uM relative to control; summary of the method: as §5
CYP2D6 = CYP2D6 (Homo sapiens, UniProt P10635); assay: Inhibition of CYP2D6 (unknown origin) at 10 uM relative to control; format: ADME; summary of the method: as §6
CYP2C9 = CYP2C9 (Homo sapiens, UniProt P11712); assay: Inhibition of CYP2C9 (unknown origin) at 10 uM relative to control; format: ADME; summary of the method: as §6
CYP2C19 = CYP2C19 (Homo sapiens, UniProt P33261); assay: Inhibition of CYP2C19 (unknown origin) at 10 uM relative to control; format: ADME; summary of the method: as §6
[27] = Metabolic stability in human hepatocytes assessed as compound remaining at 1 uM after 2 hrs; format: ADME, cell-based, Hepatocyte; details: read-out: Stability
Summary of the method: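 Cryopreserved human hepatocytes incubated with 1 μM test compound for 2 h. Percent parent compound remaining unchanged was measured.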

[28] = Metabolic stability in CD-1 mouse liver microsomes assessed as compound remaining at 0.1 uM after 1 hr; format: ADME, Microsome; details: CD-1, liver microsomes; read-out: Stability
Summary of the method: (§7)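 Human or CD-1 mouse liver microsomes incubated with 0.1 μM test compound for 1 h. Percent parent compound remaining unchanged was measured.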

[29] = Metabolic stability in human liver microsomes assessed as compound remaining at 0.1 uM after 1 hr; format: ADME, Microsome; details: read-out: Stability; summary of the method: as §7
[30] = target: T4, Neuronal acetylcholine receptor; alpha4/beta2 (Homo sapiens, UniProt P17787+P43681); assay: Antagonist activity at human alpha4beta2 nACHR expressed in human SHEP1 cells assessed as inhibition of carbamylcholine-induced 86Rb+ ion efflux preincubated for 10 mins by liquid scintillation counting analysis; format: cell-based
[31] = target: T4, Neuronal acetylcholine receptor; alpha4/beta2; assay: Agonist activity at human alpha4beta2 nACHR expressed in human SHEP1 cells assessed as stimulation of 86Rb+ ion efflux after 5 mins by liquid scintillation counting analysis; format: cell-based
Mus musculus [32] = assay: Antidepressant-like activity in BALB/cJ mouse assessed as decrease in immobility time at 1 to 10 mg/kg, ip administered 30 mins before test measured for 6 mins by forced swimming test; format: functional, organism-based; summary of the method: as §1
Mus musculus [33] = assay: Toxicity in BALB/cJ mouse assessed as mortality at 10 mg/kg, ip; format: organism-based; set-up: dose 10 mg/kg, route intraperitoneal; details: in vivo
Mus musculus [34] = assay: Toxicity in BALB/cJ mouse assessed as occurrence of tremor at 5 mg/kg, ip; format: organism-based; set-up: dose 5 mg/kg, route intraperitoneal; details: in vivo
Mus musculus [35] = assay: Toxicity in BALB/cJ mouse assessed as sedative effect at 5 mg/kg, ip; format: organism-based; set-up: dose 5 mg/kg, route intraperitoneal; details: in vivo

T2 sequence (P17787 whole entry): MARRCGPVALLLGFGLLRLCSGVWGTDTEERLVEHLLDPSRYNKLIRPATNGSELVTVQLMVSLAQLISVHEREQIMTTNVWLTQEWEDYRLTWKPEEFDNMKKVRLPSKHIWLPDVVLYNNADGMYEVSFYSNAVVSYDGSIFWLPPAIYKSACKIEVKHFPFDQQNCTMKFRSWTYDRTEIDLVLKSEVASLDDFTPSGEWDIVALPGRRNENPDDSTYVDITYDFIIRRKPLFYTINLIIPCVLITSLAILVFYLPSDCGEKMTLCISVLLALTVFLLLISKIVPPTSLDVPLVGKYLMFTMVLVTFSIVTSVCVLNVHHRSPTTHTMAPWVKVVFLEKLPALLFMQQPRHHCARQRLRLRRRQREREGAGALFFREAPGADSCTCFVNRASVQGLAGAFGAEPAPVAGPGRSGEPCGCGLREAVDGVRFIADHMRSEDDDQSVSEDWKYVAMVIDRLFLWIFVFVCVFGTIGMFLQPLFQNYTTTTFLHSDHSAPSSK
T2 sequence (P32297 whole entry): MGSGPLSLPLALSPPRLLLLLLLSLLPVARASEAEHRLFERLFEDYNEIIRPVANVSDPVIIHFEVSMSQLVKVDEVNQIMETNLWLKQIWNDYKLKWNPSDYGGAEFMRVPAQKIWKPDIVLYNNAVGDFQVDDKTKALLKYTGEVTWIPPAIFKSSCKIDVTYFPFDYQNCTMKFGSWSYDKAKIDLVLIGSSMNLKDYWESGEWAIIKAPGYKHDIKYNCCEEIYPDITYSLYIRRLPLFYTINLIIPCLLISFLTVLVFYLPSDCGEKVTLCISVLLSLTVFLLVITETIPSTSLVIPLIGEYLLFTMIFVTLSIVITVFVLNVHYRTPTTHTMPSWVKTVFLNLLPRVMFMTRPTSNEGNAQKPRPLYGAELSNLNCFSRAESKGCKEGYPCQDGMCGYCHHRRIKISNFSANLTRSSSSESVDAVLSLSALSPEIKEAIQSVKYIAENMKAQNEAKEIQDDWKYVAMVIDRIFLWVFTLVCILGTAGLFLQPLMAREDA
T2 sequence (Q15825 whole entry): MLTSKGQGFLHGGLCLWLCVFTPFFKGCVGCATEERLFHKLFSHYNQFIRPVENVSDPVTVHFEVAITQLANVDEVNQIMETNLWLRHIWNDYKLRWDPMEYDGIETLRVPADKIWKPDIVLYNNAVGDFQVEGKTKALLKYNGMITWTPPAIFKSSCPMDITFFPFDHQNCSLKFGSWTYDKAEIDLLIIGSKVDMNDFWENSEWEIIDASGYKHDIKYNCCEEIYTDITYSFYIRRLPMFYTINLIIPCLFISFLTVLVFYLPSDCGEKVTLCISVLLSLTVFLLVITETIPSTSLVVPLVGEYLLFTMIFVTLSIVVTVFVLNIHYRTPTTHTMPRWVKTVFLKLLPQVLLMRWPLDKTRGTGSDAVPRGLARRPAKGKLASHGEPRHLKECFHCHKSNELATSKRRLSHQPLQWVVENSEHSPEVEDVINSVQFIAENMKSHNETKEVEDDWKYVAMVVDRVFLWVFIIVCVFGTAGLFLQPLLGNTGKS
T2 sequence (Q05901 whole entry): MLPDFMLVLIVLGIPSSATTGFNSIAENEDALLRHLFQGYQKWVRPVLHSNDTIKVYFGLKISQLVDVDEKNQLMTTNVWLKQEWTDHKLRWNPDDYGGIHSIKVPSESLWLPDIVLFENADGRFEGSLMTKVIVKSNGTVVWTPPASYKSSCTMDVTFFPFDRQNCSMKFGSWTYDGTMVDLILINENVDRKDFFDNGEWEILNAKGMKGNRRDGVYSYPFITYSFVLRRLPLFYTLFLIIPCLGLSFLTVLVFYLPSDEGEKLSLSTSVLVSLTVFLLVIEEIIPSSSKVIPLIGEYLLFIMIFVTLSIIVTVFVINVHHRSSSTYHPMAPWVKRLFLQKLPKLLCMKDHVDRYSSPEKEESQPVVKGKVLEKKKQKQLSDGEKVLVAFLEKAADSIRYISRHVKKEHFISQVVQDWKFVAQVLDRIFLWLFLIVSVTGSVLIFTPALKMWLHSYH
T3 sequence (Q12809 whole entry): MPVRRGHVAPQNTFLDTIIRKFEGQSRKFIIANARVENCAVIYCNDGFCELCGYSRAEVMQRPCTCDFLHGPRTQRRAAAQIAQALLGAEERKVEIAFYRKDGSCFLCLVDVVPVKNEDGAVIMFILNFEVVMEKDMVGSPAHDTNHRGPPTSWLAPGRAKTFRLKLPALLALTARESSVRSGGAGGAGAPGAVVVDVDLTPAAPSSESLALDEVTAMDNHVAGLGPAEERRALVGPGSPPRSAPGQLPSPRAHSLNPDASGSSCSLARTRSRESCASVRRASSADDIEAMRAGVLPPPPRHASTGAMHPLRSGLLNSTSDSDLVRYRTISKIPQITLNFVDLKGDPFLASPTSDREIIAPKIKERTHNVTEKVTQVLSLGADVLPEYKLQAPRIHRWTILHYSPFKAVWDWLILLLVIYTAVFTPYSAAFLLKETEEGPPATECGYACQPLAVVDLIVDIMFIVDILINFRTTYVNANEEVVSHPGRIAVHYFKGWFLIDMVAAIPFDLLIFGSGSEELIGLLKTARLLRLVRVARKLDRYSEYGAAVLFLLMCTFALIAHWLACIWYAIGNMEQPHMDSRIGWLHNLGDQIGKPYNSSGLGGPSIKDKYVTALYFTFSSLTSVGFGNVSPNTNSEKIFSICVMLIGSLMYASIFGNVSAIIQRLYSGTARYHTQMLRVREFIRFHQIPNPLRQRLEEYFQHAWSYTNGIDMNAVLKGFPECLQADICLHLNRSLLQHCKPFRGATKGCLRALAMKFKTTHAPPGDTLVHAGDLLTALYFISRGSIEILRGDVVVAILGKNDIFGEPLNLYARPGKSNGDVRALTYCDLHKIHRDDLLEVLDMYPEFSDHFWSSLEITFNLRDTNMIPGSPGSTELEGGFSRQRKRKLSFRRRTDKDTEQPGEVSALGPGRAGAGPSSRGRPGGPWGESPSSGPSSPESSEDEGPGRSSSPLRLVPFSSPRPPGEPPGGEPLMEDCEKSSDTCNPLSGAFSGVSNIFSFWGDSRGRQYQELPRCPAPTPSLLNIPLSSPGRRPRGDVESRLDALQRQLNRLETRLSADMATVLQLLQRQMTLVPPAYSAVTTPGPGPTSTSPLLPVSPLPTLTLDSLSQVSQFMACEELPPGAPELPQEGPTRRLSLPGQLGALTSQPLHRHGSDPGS
T4 sequence (P17787 whole entry): as the sequence (P17787 whole entry) above
T4 sequence (P43681 whole entry): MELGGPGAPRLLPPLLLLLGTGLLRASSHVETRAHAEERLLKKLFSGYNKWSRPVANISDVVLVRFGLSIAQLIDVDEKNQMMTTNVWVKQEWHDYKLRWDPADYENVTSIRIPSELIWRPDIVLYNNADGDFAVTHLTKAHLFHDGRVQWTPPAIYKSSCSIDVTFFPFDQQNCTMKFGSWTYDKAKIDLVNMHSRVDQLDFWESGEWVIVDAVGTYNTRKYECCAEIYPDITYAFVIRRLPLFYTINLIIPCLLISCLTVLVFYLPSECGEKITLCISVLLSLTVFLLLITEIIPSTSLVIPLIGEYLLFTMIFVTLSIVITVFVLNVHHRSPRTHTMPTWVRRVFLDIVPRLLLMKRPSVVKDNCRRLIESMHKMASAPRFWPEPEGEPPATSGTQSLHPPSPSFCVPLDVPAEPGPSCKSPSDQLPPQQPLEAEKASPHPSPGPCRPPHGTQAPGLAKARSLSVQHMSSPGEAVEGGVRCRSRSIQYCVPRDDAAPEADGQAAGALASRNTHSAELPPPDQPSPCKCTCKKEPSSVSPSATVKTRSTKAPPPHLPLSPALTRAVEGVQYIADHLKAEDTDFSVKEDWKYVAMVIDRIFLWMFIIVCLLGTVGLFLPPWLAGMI
Chain of CYP2D6 (P10635 whole entry): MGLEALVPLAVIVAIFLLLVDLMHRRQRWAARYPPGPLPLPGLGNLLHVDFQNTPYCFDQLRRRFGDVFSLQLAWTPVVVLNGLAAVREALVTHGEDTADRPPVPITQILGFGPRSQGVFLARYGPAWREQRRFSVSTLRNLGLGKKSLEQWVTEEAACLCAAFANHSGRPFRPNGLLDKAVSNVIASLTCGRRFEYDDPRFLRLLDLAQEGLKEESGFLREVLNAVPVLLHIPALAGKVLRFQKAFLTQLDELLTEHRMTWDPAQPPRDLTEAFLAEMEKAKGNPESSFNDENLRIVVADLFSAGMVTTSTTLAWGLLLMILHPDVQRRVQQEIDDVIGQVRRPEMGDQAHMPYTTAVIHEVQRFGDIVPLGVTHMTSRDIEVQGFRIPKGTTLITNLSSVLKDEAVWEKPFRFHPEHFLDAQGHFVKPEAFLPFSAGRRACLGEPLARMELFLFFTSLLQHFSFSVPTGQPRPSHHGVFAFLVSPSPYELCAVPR
Chain of CYP2C19 (P33261 whole entry): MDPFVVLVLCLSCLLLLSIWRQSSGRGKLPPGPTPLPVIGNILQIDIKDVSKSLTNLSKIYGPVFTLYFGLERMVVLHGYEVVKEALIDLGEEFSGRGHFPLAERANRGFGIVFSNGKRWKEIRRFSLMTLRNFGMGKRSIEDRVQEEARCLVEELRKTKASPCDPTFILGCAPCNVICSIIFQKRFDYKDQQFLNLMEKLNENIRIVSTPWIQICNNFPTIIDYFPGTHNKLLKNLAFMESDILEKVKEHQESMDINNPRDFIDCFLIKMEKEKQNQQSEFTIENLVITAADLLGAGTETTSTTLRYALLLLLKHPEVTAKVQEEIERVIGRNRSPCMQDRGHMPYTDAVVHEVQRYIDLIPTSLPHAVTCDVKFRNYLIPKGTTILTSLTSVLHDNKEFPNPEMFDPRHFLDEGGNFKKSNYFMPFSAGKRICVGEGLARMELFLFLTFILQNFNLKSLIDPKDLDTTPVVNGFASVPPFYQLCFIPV

## CN[C@H]1CC[C@@H](c2ccc(Cl)c(Cl)c2)c2ccccc21
Mus musculus [1]
  Activity: Active

## COCC[C@H]1C[C@@H]1c1cncc(OC[C@@H]2CCCN2C)c1
Mus musculus [2]
  Activity: Active
Mus musculus [3]
  Activity: Active
[4]
  inhibition: inactive
[5]
  Activity: Active

## COCC[C@H]1C[C@@H]1c1cncc(OC[C@@H]2CCCN2C)c1.O=C(O)C(O)C(O)C(=O)O
Salmonella typhimurium [6]
  Activity: Non-toxic
Salmonella typhimurium [7]
  Activity: Non-toxic

## COCC[C@H]1C[C@@H]1c1cncc(OC[C@@H]2CCN2)c1
[8]
  IC50: 9.7 nM
[9]
  EC50: 7.4 nM

## COCC[C@H]1C[C@@H]1c1cncc(OC[C@@H]2CCCN2C)c1.O=C(O)C(F)(F)F
[10]
  Stability: Stable
Salmonella typhimurium [11]
  Activity: Toxic
Salmonella typhimurium [12]
  Activity: Non-toxic
Salmonella typhimurium [13]
  Activity: Non-toxic
Salmonella typhimurium [14]
  Activity: Non-toxic
Salmonella typhimurium [15]
  Activity: Non-toxic
Salmonella typhimurium [16]
  Activity: Non-toxic
Salmonella typhimurium [17]
  Activity: Non-toxic
Salmonella typhimurium [18]
  Activity: Non-toxic
Salmonella typhimurium [19]
  Activity: Non-toxic
Caco-2 [20]
  permeability: 18.4 ×10⁻⁶ cm/s
Caco-2 [21]
  permeability: 90.9 ×10⁻⁶ cm/s
Plasma [22]
  PPB: 11%
Plasma [23]
  PPB: 31%
hERG (KCNH2) [24]
  inhibition at 1 µM: 7%
hERG (KCNH2) [25]
  inhibition at 10 µM: 23%
CYP3A
  inhibition at 10 µM: 10%
hERG (KCNH2) [26]
  inhibition at 0.1 µM: 4%
CYP2D6
  inhibition at 10 µM: 44%
CYP2C9
  inhibition at 10 µM: 30%
CYP2C19
  inhibition at 10 µM: 21%
[27]
  remaining at 2 h, 1 µM: 85.7%
[28]
  remaining at 1 h, 0.1 µM: 90.1%
[29]
  remaining at 1 h, 0.1 µM: 103%
[8]
  IC50: 23.9 nM
[30]
  IC50: 20 nM
[9]
  EC50: 9 nM
[31]
  EC50: 14.4 nM

## COCC[C@H]1C[C@@H]1c1cncc(OC[C@@H]2CCCN2)c1
Mus musculus [32]
  Activity: inactive
[4]
  inhibition: inactive
[8]
  IC50: 223 nM
[5]
  Activity: Active
[9]
  EC50: 51.5 nM

## COCC[C@H]1C[C@@H]1c1cncc(OC[C@H]2CCNC2)c1.O=C(O)C(F)(F)F (single isomer, unassigned)
Mus musculus [33]
  Activity: Toxic
Mus musculus [34]
  Activity: Toxic
Mus musculus [35]
  Activity: Toxic
[4]
  inhibition: inactive
[5]
  Activity: Active

Reference: ChEMBL document CHEMBL2407064 (J Med Chem, 2013)
